Experiments:
16-member kinase panel = experiment: Eurofins custom enzymatic kinase panel, count of kinases inhibited; assay type: biochemical; conditions: 16-member Eurofins panel, 1 μM
How it was run: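 Radiometric kinase assays were run with ATP at Km. Each test compound was tested at a single concentration of 1 μM, in duplicate, against each panel kinase, with results as percent of control. The count is the number of kinases at ≤ 10 PoC, i.e. inhibited ≥ 90%.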

PAMPA permeability = assay type: in vitro ADME; conditions: PBS pH 7.4, 5 h incubation
How it was run: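 DMSO stocks of test compound were diluted in PBS pH 7.4 and added to the donor side of a precoated PAMPA plate, with PBS pH 7.4 as acceptor, for 5 h. Both compartments were quantified by chemiluminescent nitrogen detection against a calibration curve, with background nitrogen corrected. Effective permeability was calculated from donor and acceptor concentrations, using measured rather than assumed solubility.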

[1] = system: 403 wild-type (WT) human kinases; experiment: DiscoverX scanMAX kinome-wide selectivity screen; assay type: binding; conditions: 403 WT human kinases; for no. kinases with PoC < 10: DiscoverX scanMAX, 1 μM; for S10 (1 μM): Percentage of screened kinases with PoC values < 10 at 1 μM
DRAK1 (DRAK1-NLuc) = target: T1, DRAK1 (DRAK1-NLuc) (Homo sapiens, UniProt Q9UEE5); experiment: NanoBRET cellular target engagement assay; assay type: cell-based; conditions: HEK293, 0.5 μM tracer K-9; n = 1 where no error, SEM n = 3
T1 sequence (Q9UEE5 1-414): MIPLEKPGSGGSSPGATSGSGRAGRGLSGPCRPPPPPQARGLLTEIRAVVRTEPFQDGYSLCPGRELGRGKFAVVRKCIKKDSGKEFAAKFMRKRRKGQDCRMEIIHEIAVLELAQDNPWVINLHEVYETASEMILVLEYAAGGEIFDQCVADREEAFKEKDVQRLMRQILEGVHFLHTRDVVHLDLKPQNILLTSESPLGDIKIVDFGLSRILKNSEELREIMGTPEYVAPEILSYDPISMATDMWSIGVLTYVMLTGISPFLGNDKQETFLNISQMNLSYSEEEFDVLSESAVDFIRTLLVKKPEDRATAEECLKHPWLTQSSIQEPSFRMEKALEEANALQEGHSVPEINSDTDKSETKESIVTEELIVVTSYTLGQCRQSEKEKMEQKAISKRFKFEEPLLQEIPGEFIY

TBK1 (NLuc-TBK1) = target: T2, TBK1 (NLuc-TBK1) (Homo sapiens, UniProt Q9UHD2); experiment: NanoBRET cellular target engagement assay; assay type: cell-based; conditions: HEK293, 0.5 μM tracer K-5; n = 1 where no error, SEM n = 3
T2 sequence (Q9UHD2 1-729): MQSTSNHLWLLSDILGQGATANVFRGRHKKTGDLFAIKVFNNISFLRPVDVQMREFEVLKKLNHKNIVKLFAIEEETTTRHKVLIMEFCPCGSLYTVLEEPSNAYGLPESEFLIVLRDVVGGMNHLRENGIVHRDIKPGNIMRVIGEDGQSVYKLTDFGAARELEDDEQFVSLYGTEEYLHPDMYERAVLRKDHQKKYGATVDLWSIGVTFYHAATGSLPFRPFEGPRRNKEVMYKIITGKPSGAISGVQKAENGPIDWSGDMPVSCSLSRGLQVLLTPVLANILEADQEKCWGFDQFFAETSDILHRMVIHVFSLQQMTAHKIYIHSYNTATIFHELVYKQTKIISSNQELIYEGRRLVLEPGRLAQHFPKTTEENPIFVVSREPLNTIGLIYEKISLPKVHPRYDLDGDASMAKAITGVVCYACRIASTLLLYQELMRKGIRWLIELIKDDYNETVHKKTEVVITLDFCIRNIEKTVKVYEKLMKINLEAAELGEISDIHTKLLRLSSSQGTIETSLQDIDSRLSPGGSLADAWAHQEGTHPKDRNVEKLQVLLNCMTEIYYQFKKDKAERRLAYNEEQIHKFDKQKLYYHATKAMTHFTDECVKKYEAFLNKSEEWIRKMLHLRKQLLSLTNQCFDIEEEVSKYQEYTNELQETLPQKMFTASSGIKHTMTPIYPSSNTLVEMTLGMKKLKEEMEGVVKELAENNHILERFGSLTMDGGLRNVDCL
How it was run: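 HEK293 cells were grown in DMEM with 10% FBS at 37 °C under 5% CO2, passaged every 72 h with trypsin and kept below confluency. Cells expressed NanoLuc fusions (DRAK1-NLuc or NLuc-TBK1). Dose–response was run per the manufacturer's protocol, with 0.5 μM tracer K-9 for DRAK1 and 0.5 μM tracer K-5 for TBK1. SEM was reported where assays were repeated.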

MARK3 (NLuc-MARK3) = MARK3 (NLuc-MARK3) (Homo sapiens, UniProt P27448); experiment: NanoBRET cellular target engagement assay; assay type: cell-based; conditions: HEK293, 0.5 μM tracer K-9; n = 1 where no error, SEM n = 2
Chain of MARK3 (NLuc-MARK3) (P27448 whole entry): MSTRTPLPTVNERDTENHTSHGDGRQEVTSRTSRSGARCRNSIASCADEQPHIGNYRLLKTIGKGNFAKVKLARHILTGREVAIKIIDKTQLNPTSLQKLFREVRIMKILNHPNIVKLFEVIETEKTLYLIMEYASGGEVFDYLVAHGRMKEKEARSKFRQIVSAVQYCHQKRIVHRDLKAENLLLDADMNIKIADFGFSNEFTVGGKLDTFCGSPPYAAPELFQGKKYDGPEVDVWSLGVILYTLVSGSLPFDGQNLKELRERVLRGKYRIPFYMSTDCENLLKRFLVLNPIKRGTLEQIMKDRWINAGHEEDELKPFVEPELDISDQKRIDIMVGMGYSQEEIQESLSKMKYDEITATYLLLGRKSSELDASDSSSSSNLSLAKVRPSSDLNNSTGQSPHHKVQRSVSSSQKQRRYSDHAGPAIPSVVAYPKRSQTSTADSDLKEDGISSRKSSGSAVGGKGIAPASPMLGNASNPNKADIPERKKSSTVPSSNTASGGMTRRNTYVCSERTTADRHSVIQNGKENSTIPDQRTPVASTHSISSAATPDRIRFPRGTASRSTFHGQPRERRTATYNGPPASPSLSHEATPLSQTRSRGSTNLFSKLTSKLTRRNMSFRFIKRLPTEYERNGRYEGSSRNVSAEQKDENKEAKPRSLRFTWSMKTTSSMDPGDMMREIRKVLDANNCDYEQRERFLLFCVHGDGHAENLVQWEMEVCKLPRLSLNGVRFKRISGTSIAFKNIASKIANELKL

MARK4 (NLuc-MARK4) = target: T3, MARK4 (NLuc-MARK4) (Homo sapiens, UniProt Q96L34); experiment: NanoBRET cellular target engagement assay; assay type: cell-based; conditions: HEK293, 0.5 μM tracer K-5; n = 1 where no error, SEM n = 2
T3 sequence (Q96L34 1-752): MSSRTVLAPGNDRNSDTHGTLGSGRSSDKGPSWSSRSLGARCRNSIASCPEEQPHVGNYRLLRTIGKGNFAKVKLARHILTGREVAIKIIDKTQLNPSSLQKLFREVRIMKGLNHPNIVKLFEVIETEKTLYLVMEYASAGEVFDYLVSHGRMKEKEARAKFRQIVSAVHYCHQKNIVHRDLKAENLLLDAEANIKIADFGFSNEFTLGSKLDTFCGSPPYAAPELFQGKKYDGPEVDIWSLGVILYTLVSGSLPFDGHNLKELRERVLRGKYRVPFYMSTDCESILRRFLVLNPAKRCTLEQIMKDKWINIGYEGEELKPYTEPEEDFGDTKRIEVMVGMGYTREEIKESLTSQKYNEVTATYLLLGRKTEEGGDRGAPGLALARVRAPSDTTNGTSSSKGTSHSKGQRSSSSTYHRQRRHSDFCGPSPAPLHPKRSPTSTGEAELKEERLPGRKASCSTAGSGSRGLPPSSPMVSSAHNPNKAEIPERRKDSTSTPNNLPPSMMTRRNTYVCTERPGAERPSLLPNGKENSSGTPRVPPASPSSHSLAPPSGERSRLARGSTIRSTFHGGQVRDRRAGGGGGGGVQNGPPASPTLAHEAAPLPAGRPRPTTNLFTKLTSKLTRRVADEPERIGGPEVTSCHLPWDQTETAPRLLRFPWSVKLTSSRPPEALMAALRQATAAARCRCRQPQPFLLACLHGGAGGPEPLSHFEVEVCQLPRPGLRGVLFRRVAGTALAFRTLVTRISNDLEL

Q: Which “no. kinases ≤ 10 PoC in enzyme panel” value (16-member kinase panel) does the source give for `O=C(Nc1cccc(Nc2ncc(Br)c(NCCc3cnc[nH]3)n2)c1)N1CCCC1` [BX-912, reference compound] here?
A: 14

Q: And the “Pe (permeability coefficient, PAMPA)” value (PAMPA permeability)?
A: low permeability

Q: With `NS(=O)(=O)c1ccc(CNc2nc(Nc3cccc(CN4CCOCC4)c3)ncc2Br)cc1` [Compound 6, 4-(((5-Bromo-2-((3-(morpholinomethyl)phenyl)amino)pyrimidin-4-yl)amino)methyl)benzenesulfonamide] as the compound, how does the “no. kinases ≤ 10 PoC in enzyme panel” value (16-member kinase panel) read?
A: 4

Q: And the “no. kinases with PoC < 10” value [1]?
A: 19

Q: What about the “Pe (permeability coefficient, PAMPA)” value (PAMPA permeability) of the same compound?
A: below the limit of quantitation

Q: What does the source list for `Cc1nn(CC(F)(F)F)cc1Nc1ncc(Br)c(NCCCNC(=O)C2CCC2)n1` [Compound 7, N-(3-((5-Bromo-2-((3-methyl-1-(2,2,2-trifluoroethyl)-1H-pyrazol-4-yl)amino)pyrimidin-4-yl)amino)propyl)cyclobutanecarboxamide]?
A: no. kinases ≤ 10 PoC in enzyme panel (16-member kinase panel): 7; no. kinases with PoC < 10 [1]: 62; S10 (1 μM) [1]: 0.154; DRAK1 NanoBRET IC50 (DRAK1 (DRAK1-NLuc)): submicromolar; TBK1 NanoBRET IC50 (TBK1 (NLuc-TBK1)): submicromolar

Q: With `Cc1nn(CC(F)(F)F)cc1Nc1nccc(NCCCNC(=O)C2CCC2)n1` [Compound 8, N-(3-((2-((3-Methyl-1-(2,2,2-trifluoroethyl)-1H-pyrazol-4-yl)amino)pyrimidin-4-yl)amino)-propyl)cyclobutanecarboxamide] as the compound, how does the “no. kinases ≤ 10 PoC in enzyme panel” value (16-member kinase panel) read?
A: 0

Q: What about the “no. kinases with PoC < 10” value [1] of the same compound?
A: 1

Q: With `Brc1cnc(Nc2cccc(CN3CCOCC3)c2)nc1NCCc1c[nH]cn1` [Compound 9, N^4-(2-(1H-Imidazol-4-yl)ethyl)-5-bromo-N^2-(3-(morpholinomethyl)phenyl)pyrimidine-2,4-diamine] as the compound, how does the “no. kinases ≤ 10 PoC in enzyme panel” value (16-member kinase panel) read?
A: 13

Q: What about the “no. kinases with PoC < 10” value [1] of the same compound?
A: 94

Q: And the “S10 (1 μM)” value [1]?
A: 0.233

Q: What about the “DRAK1 NanoBRET IC50” value (DRAK1 (DRAK1-NLuc)) of the same compound?
A: submicromolar

Q: And the “MARK3 NanoBRET IC50” value (MARK3 (NLuc-MARK3))?
A: submicromolar

Q: What about the “MARK4 NanoBRET IC50” value (MARK4 (NLuc-MARK4)) of the same compound?
A: submicromolar

Q: And the “Pe (permeability coefficient, PAMPA)” value (PAMPA permeability)?
A: low permeability

Q: With `Cc1nn(CC(F)(F)F)cc1Nc1ncc(Br)c(NCCc2cnc[nH]2)n1` [Compound 10, N^4-(2-(1H-Imidazol-5-yl)ethyl)-5-bromo-N^2-(3-methyl-1-(2,2,2-trifluoroethyl)-1H-pyrazol-4-yl)pyrimidine-2,4-diamine] as the compound, how does the “no. kinases ≤ 10 PoC in enzyme panel” value (16-member kinase panel) read?
A: 0

Q: And the “no. kinases with PoC < 10” value [1]?
A: 28

Q: And the “S10 (1 μM)” value [1]?
A: 0.069

Q: For `NS(=O)(=O)c1ccc(CNc2nc(Nc3cccc(CN4CCOCC4)c3)ncc2C2CC2)cc1` [Compound 11, 4-(((5-Cyclopropyl-2-((3-(morpholinomethyl)phenyl)amino)pyrimidin-4-yl)amino)methyl)-benzenesulfonamide], which “no. kinases ≤ 10 PoC in enzyme panel” value (16-member kinase panel) is on record?
A: 1

Q: What about the “no. kinases with PoC < 10” value [1] of the same compound?
A: 3

Q: And the “S10 (1 μM)” value [1]?
A: 0.007

Q: What about the “Pe (permeability coefficient, PAMPA)” value (PAMPA permeability) of the same compound?
A: low permeability

Q: What does the source list for `Cc1nn(CC(F)(F)F)cc1Nc1nccc(NCc2ccc(S(N)(=O)=O)cc2)n1` [Compound 12, 4-(((2-((3-Methyl-1-(2,2,2-trifluoroethyl)-1H-pyrazol-4-yl)amino)pyrimidin-4-yl)amino)methyl)benzenesulfonamide]?
A: no. kinases ≤ 10 PoC in enzyme panel (16-member kinase panel): 0; no. kinases with PoC < 10 [1]: 1; Pe (permeability coefficient, PAMPA) (PAMPA permeability): below the limit of quantitation

Q: With `c1cc(CN2CCOCC2)cc(Nc2ncc(C3CC3)c(NCCc3c[nH]cn3)n2)c1` [Compound 14, N^4-(2-(1H-Imidazol-4-yl)ethyl)-5-cyclopropyl-N^2-(3-(morpholinomethyl)phenyl)pyrimidine-2,4-diamine] as the compound, how does the “no. kinases ≤ 10 PoC in enzyme panel” value (16-member kinase panel) read?
A: 6

Q: And the “no. kinases with PoC < 10” value [1]?
A: 27

Q: And the “S10 (1 μM)” value [1]?
A: 0.067

Q: What about the “MARK4 NanoBRET IC50” value (MARK4 (NLuc-MARK4)) of the same compound?
A: submicromolar

Q: And the “Pe (permeability coefficient, PAMPA)” value (PAMPA permeability)?
A: low permeability

Q: Which results are given for `c1cc(CN2CCOCC2)cc(Nc2nccc(NCCc3cnc[nH]3)n2)c1` [Compound 20, N^4-(2-(1H-Imidazol-5-yl)ethyl)-N^2-(3-(morpholinomethyl)phenyl)pyrimidine-2,4-diamine]?
A: no. kinases ≤ 10 PoC in enzyme panel (16-member kinase panel): 1; no. kinases with PoC < 10 [1]: 9; S10 (1 μM) [1]: 0.022

Q: What does the source list for `NS(=O)(=O)c1ccc(CNc2nc(Nc3cccc(NC(=O)N4CCCC4)c3)ncc2C2CC2)cc1` [Compound 21, N-(3-((5-Cyclopropyl-4-((4-sulfamoylbenzyl)amino)pyrimidin-2-yl)amino)phenyl)pyrrolidine-1-carboxamide]?
A: no. kinases ≤ 10 PoC in enzyme panel (16-member kinase panel): 1; no. kinases with PoC < 10 [1]: 1

Q: For `O=C(NCCCNc1nc(Nc2cccc(NC(=O)N3CCCC3)c2)ncc1C1CC1)C1CCC1` [Compound 22, N-(3-((4-((3-(Cyclobutanecarboxamido)propyl)amino)-5-cyclopropylpyrimidin-2-yl)amino)-phenyl)pyrrolidine-1-carboxamide], which “no. kinases ≤ 10 PoC in enzyme panel” value (16-member kinase panel) is on record?
A: 9

Q: And the “no. kinases with PoC < 10” value [1]?
A: 30

Q: And the “S10 (1 μM)” value [1]?
A: 0.074

Q: And the “DRAK1 NanoBRET IC50” value (DRAK1 (DRAK1-NLuc))?
A: submicromolar

Q: And the “MARK4 NanoBRET IC50” value (MARK4 (NLuc-MARK4))?
A: submicromolar

Q: And the “Pe (permeability coefficient, PAMPA)” value (PAMPA permeability)?
A: low permeability

Q: With `Cc1nn(CC(F)(F)F)cc1Nc1ncc(Br)c(NCc2ccc(S(N)(=O)=O)cc2)n1` [GSK8612, 4-(((5-Bromo-2-((3-methyl-1-(2,2,2-trifluoroethyl)-1H-pyrazol-4-yl)amino)pyrimidin-4-yl)-amino)methyl)benzenesulfonamide, reference compound] as the compound, how does the “no. kinases ≤ 10 PoC in enzyme panel” value (16-member kinase panel) read?
A: 1

Q: And the “no. kinases with PoC < 10” value [1]?
A: 8

Q: And the “TBK1 NanoBRET IC50” value (TBK1 (NLuc-TBK1))?
A: submicromolar

Q: What about the “Pe (permeability coefficient, PAMPA)” value (PAMPA permeability) of the same compound?
A: below the limit of quantitation

Q: For `O=C(NCCCNc1nc(Nc2cccc(CN3CCOCC3)c2)ncc1C1CC1)C1CCC1` [MRT67307, reference compound], which “no. kinases ≤ 10 PoC in enzyme panel” value (16-member kinase panel) is on record?
A: 12

Q: And the “DRAK1 NanoBRET IC50” value (DRAK1 (DRAK1-NLuc))?
A: submicromolar

Q: For `CN1CCc2cc(Nc3ncc(C4CC4)c(NCCCNC(=O)C4CCC4)n3)ccc2C1` [MRT68921, reference compound], which “no. kinases ≤ 10 PoC in enzyme panel” value (16-member kinase panel) is on record?
A: 13
